Laboratory results reported in PubChem BioAssay.
Active and inactive are the calls of the source. Rule as the data show it, unless noted: active = inhibition above about 30%; inactive = the rest.

Key:
[1] = reducers of endogenous Her2 protein level, primary screen, SKBR3 breast tumor cells, AlphaScreen, ATP viability (AID 461;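 active = Her2 level under about 52% in both replicate screens, with viability over 70% of control, limit read from the data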;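 as to Her2 level: lower value means less Her2 protein in the cells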;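 as to viability: percent of carrier control wells set as 100% viability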); conditions: 18-24 h, measured here: SKBR3 viability, ATP luminescence, at 10 µM
[2] = molecular target: Receptor tyrosine-protein kinase erbB-2 (Homo sapiens) (UniProt P04626); assay: as above; conditions: 18-24 h, at 10 µM, stronger effect = lower value
Chain of Receptor tyrosine-protein kinase erbB-2 (Homo sapiens) (P04626 whole entry, looked up): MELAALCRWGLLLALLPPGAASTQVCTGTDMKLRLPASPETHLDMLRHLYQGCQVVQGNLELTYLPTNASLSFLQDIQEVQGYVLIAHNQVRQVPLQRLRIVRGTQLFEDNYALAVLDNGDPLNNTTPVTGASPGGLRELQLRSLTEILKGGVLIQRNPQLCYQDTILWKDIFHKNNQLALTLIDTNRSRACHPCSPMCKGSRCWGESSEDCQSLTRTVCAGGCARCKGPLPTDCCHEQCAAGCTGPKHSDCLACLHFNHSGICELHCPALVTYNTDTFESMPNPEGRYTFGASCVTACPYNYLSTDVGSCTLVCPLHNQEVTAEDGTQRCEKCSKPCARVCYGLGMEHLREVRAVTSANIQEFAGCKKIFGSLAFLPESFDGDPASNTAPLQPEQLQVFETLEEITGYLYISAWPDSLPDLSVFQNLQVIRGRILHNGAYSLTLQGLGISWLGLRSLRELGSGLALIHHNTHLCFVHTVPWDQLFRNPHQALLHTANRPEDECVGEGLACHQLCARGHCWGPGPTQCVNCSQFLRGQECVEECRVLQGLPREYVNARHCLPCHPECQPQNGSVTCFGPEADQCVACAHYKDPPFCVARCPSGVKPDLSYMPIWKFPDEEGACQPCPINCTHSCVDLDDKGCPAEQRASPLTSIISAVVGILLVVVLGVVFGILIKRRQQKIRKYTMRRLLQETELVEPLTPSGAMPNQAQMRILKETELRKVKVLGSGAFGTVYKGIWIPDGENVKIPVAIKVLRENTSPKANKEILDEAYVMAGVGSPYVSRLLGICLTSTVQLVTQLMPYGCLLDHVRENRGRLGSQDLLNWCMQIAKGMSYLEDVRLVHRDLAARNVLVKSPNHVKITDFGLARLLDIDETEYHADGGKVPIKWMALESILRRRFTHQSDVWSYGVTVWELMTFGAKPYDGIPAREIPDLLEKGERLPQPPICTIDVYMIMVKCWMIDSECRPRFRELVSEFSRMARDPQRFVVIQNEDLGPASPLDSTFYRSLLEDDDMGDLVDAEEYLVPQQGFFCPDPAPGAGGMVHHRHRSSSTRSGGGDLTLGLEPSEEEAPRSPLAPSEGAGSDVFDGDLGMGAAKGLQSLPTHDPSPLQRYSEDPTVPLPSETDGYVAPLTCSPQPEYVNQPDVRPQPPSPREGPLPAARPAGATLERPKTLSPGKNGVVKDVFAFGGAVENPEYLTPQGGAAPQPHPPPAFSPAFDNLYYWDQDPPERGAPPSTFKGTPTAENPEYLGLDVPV

[3] = SK-BR-3 cell growth inhibitors, pilot screen, 24 h, human (AID 572;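 active = viability at or below 10% of carrier control in both of two separate runs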;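 also: compound exposure lasted between 18 and 24 h rather than exactly 24 h; 100% = carrier-treated control wells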); conditions: SK-BR-3 viability, CellTiter-Glo luminescence, at 10 µM, stronger effect = lower value
[4] = HUVEC growth inhibition – cell-based, human, primary screen (AID 575;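 active = viability at or below 30% in both replicate assays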;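 also: 100% = median of untreated cell wells with 0.1% DMSO on each plate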); conditions: HUVEC proliferation, CellTiter-Glo luminescence, 72 h; at 10 µM; stronger effect = lower value
Outline: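 Test system: primary human umbilical vein endothelial cells. Quantity: 1250 cells/well. Compound: single 10 µM dose, 0.1% DMSO, from 5x medium stock. Timing: 72 h treatment at 37 °C. Detection: ATP-based CellTiter-Glo luminescent read. Benchmarks: vehicle and MePR control wells. Format: 384-well plates coated with collagen.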

[5] = growth inhibitors of H69AR lung tumor, primary screen, human, duplicate replicates (AID 580;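 active = viability at or under a set limit in both replicates, limit being median viability minus 3 SD, cut at about 48% in these data, passing the limit was not always enough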;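 also: 100% = mean luminescence of untreated wells and 0% = no signal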); conditions: H69AR lung tumor cells viability, ATP luminescence, 72 h; at 10 µM; stronger effect = lower value
[6] = reversal of MRP1-mediated doxorubicin resistance, pilot screen, H69AR cells, doxorubicin co-treatment (AID 601;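 active = viability loss from added drug above about 55%, and viability with drug at most 40%, in both replicates, limit read from the data, passing the limit was not always enough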); conditions: CellTiter-Glo, 72 h, at 10 µM; for differential viability (reversal): stronger effect = higher value
[7] = 384-well plate pilot, post-Golgi transport modulator project, inhibition of yeast transport mutant growth (AID 636; in the data active = inhibition above about 31%); conditions: absorbance 615 nm, about 18 h, stronger effect = higher value
[8] = growth suppression of yeast trafficking mutant, preliminary HTS, modulators of trafficking downstream of Golgi apparatus project, 1536-format plate, OD 615 nm (AID 637); conditions: yeast transport mutant growth, absorbance 615 nm, 18 h; stronger effect = higher value
[9] = H69AR cells + 2 uM doxorubicin, measured here: viability with 2 uM doxorubicin, stronger effect = lower value
[10] = H69AR cells, compound alone cytotoxicity

Row | SMILES | viability [1] | Her2 level [2] | viability [3] | viability [4] | viability [5] | differential viability (reversal) ([6]; H69AR cells + 2 uM doxorubicin) | viability [6, 9] | viability [6, 10] | inhibition [7] | inhibition [8]
1 | CC1(C)Cc2c(sc3ncnc(N)c23)CO1 | 116% | 92.5% (inactive) | 116% (inactive) | 96.6% (inactive) | 95.6% (inactive) | 8.37% (inactive) | 87.3% | 95.6% | -7.47% (inactive) | 1.48% (inactive)
2 | O=c1c2ccccc2nnn1CSc1nc2cc(Cl)ccc2c(=O)n1Cc1ccco1 | 102% | 104% (inactive) | 102% (inactive) | 81.5% (inactive) | 86.4% (inactive) | 4.62% (inactive) | 81.7% | 86.4% | -0.53% (inactive) | -4.03% (inactive)
3 | CCc1nn2c(=O)cc(CSc3nc4sc5c(c4c(=O)n3C)CCCC5)nc2s1 | 100% | 98% (inactive) | 100% (inactive) | 113% (inactive) | 90% (inactive) | 0.36% (inactive) | 89.6% | 90% | -0.65% (inactive) | 10% (inactive)
4 | O=C(O)[C@@H]1CCCN1c1ncnc2sc3c(c12)CCC3 | 128% | 100% (inactive) | 128% (inactive) | 98.3% (inactive) | 106% (inactive) | 3.99% (inactive) | 102% | 106% | -6.8% (inactive) | 0.32% (inactive)
5 | CCOC(=O)c1cnc(-n2cc(C)cn2)nc1Nc1ccccc1OC | 92.5% | 94% (inactive) | 92.5% (inactive) | 80.8% (inactive) | 60.8% (inactive) | -8.94% (inactive) | 69.8% | 60.8% | -4.55% (inactive) | -4.13% (inactive)
6 | CCCS(=O)(=O)N1CCN(C(=O)c2cccs2)CC1 | 99.5% | 99.5% (inactive) | 99.5% (inactive) | 110% (inactive) | 99.9% (inactive) | -0.9% (inactive) | 101% | 99.9% | -1.07% (inactive) | 2.95% (inactive)
7 | COc1ccc(N2CCN(Cc3nc(-c4ccc(Cl)cc4Cl)no3)CC2)cc1 | 117% | 83.5% (inactive) | 117% (inactive) | 70.5% (inactive) | 91.5% (inactive) | 9.36% (inactive) | 82.2% | 91.5% | -4.68% (inactive) | -5.57% (inactive)
